Measured values from ChEMBL document CHEMBL1828592, “Synthesis and anti-microbial activity of some 1- substituted amino-4,6-dimethyl-2-oxo-pyridine-3-carbonitrile derivatives” (2011).
Activity calls are given as the source filed them. No cut-off for these calls is given here.

Columns and labels:
[1] = tested on: Staphylococcus aureus; test: Antibacterial activity against Staphylococcus aureus RCMB 000106 at 10 mg/ml after 24 hrs by diffusion agar technique; assay type: functional; details: for zone of inhibition at 10000 µg/mL: RCMB 000106, 24 h, read-out: IZ
Outline: (§1)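 Agar well diffusion: 24 h bacterial culture pellets (approx. 10^4–10^6 CFU/mL) spread on nutrient agar, pH 7.0. Wells (6 mm) loaded with 100 μL sample at 10 mg/mL in DMSO; DMSO control. Incubated 37 °C, 24 h. Inhibition zone (mm, beyond well) measured three times by caliper and averaged; three runs per strain; mean ± SD.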

[2] = tested on: Bacillus subtilis; test: Antibacterial activity against Bacillus subtilis RCMB 000107 at 10 mg/ml after 24 hrs by diffusion agar technique; assay type: functional; details: for zone of inhibition at 10000 µg/mL: RCMB 000107, 24 h, read-out: IZ; outline: as §1
[3] = tested on: Aspergillus fumigatus; test: Antifungal activity against Aspergillus fumigatus RCMB 002003 at 10 mg/ml after 3 to 4 days by agar well diffusion method; assay type: functional; details: for zone of inhibition at 10000 µg/mL: read-out: IZ
Outline: (§2)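 Patient-isolated fungi, purified by single-spore isolation, were grown 3–4 days in Sabouraud dextrose broth to about 10^5 CFU/mL. 0.1 mL was spread on Sabouraud dextrose agar. Wells were sealed at the bottom with 0.8% soft agar and loaded with 100 μL sample (10 mg/mL, DMSO); DMSO was the control. Incubated 30 °C, 3–4 days. Zone read three times by caliper and averaged; mean ± SD.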

[4] = tested on: Escherichia coli; test: Antibacterial activity against Escherichia coli RCMB 000103 at 10 mg/ml after 24 hrs by diffusion agar technique; assay type: functional; details: for zone of inhibition at 10000 µg/mL: RCMB 000103, 24 h, read-out: IZ; outline: as §1
[5] = tested on: Syncephalastrum racemosum; test: Antifungal activity against Syncephalastrum racemosum RCMB 005003 at 10 mg/ml after 3 to 4 days by agar well diffusion method; assay type: functional, organism-based; outline: as §2
[6] = tested on: Geotrichum candidum; test: Antifungal activity against Geotrichum candidum RCMB 052006 at 10 mg/ml after 3 to 4 days by agar well diffusion method; assay type: functional; details: for zone of inhibition at 10000 µg/mL: read-out: IZ; outline: as §2
[7] = tested on: Candida albicans; test: Antifungal activity against Candida albicans RCMB 005002 at 10 mg/ml after 3 to 4 days by agar well diffusion method; assay type: functional; details: for zone of inhibition at 10000 µg/mL: read-out: IZ; outline: as §2
[8] = tested on: Pseudomonas aeruginosa; test: Antibacterial activity against Pseudomonas aeruginosa RCMB 000102 at 10 mg/ml after 24 hrs by diffusion agar technique; assay type: functional; outline: as §1
[9] = tested on: Pseudomonas aeruginosa; test: Antibacterial activity against Pseudomonas aeruginosa RCMB 000102 at 30 ug/ml after 24 hrs by diffusion agar technique; assay type: functional; details: RCMB 000102, 24 h, read-out: IZ
Outline: (§3)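 Reference antibiotic tested at 30 μg/mL, 100 μL per 6 mm well in agar diffusion on nutrient agar (pH 7.0) seeded with approx. 10^4–10^6 CFU/mL bacteria. Incubated 37 °C for 24 h. Inhibition zone beyond well diameter (mm) read by caliper in triplicate and averaged; mean ± SD.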

[10] = tested on: Escherichia coli; test: Antibacterial activity against Escherichia coli RCMB 000103 at 30 ug/ml after 24 hrs by diffusion agar technique; assay type: functional; details: RCMB 000103, 24 h, read-out: IZ
Outline: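 Agar well diffusion on nutrient agar (pH 7.0) spread with centrifuged bacterial pellets from a 24 h culture, about 10^4–10^6 CFU/mL. Wells receive 100 µL of sample in DMSO: tested samples at 10 mg/mL, standard antibiotic at 30 μg/mL, DMSO as control. Incubation is 37 °C for 24 h. Inhibition zone in mm beyond the 6 mm well is measured three times by caliper and averaged. Three runs, mean ± SD.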

[11] = tested on: Staphylococcus aureus; test: Antibacterial activity against Staphylococcus aureus RCMB 000106 at 30 ug/ml after 24 hrs by diffusion agar technique; assay type: functional; details: RCMB 000106, 24 h, read-out: IZ; outline: as §3
[12] = tested on: Bacillus subtilis; test: Antibacterial activity against Bacillus subtilis RCMB 000107 at 30 ug/ml after 24 hrs by diffusion agar technique; assay type: functional; details: RCMB 000107, 24 h, read-out: IZ; outline: as §3
[13] = tested on: Geotrichum candidum; test: Antifungal activity against Geotrichum candidum RCMB 052006 at 30 ug/ml after 3 to 4 days by agar well diffusion method; assay type: functional; details: read-out: IZ
Outline: (§4)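 Reference antifungal tested at 30 μg/mL, 100 μL per well, on Sabouraud dextrose agar spread with 0.1 mL of a fungal culture at about 10^5 CFU/mL. Wells were bottom-sealed with 0.8% soft agar. Incubated 30 °C, 3–4 days. Inhibition zone (mm) measured three times by caliper and averaged; mean ± SD.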

[14] = tested on: Aspergillus fumigatus; test: Antifungal activity against Aspergillus fumigatus RCMB 002003 at 30 ug/ml after 3 to 4 days by agar well diffusion method; assay type: functional; details: read-out: IZ; outline: as §4
[15] = tested on: Candida albicans; test: Antifungal activity against Candida albicans RCMB 005002 at 30 ug/ml after 3 to 4 days by agar well diffusion method; assay type: functional; details: read-out: IZ; outline: as §4
[16] = tested on: Syncephalastrum racemosum; test: Antifungal activity against Syncephalastrum racemosum RCMB 005003 at 30 ug/ml after 3 to 4 days by agar well diffusion method; assay type: functional; details: read-out: IZ; outline: as §4

Question: Which zone of inhibition at 10000 µg/mL [1] does the source give for `Cc1cc(C)n(/N=C/c2cn(-c3ccccc3)nc2-c2cc3ccccc3o2)c(=O)c1C#N` here?
Answer: 21.2 mm

Question: And the zone of inhibition at 10000 µg/mL [2]?
Answer: 23.2 mm

Question: And the zone of inhibition at 10000 µg/mL [3]?
Answer: 14.2 mm

Question: What about the zone of inhibition at 10000 µg/mL [4] of the same compound?
Answer: 11.5 mm

Question: What about the “inhibition zone (IZ)” value [5] of the same compound?
Answer: inactive

Question: What about the zone of inhibition at 10000 µg/mL [6] of the same compound?
Answer: 16.5 mm

Question: What about the zone of inhibition at 10000 µg/mL [7] of the same compound?
Answer: 15.5 mm

Question: And the “inhibition zone (IZ)” value [8]?
Answer: inactive

Question: What does the source list for `Cc1cc(C)n(N2C(=O)c3c(Br)c(Br)c(Br)c(Br)c3C2=O)c(=O)c1C#N`?
Answer: zone of inhibition at 10000 µg/mL [1]: 26.4 mm; zone of inhibition at 10000 µg/mL [2]: 26.4 mm; zone of inhibition at 10000 µg/mL [3]: 22.5 mm; zone of inhibition at 10000 µg/mL [4]: 12.6 mm; inhibition zone (IZ) [5]: inactive; zone of inhibition at 10000 µg/mL [6]: 23.5 mm; zone of inhibition at 10000 µg/mL [7]: 20.2 mm; inhibition zone (IZ) [8]: inactive

Question: With `Cc1cc(C)n(/N=C/c2cc3ccccc3nc2Cl)c(=O)c1C#N` as the compound, how does the “inhibition zone (IZ)” value [1] read?
Answer: inactive

Question: And the “inhibition zone (IZ)” value [2]?
Answer: inactive

Question: And the zone of inhibition at 10000 µg/mL [3]?
Answer: 13.3 mm

Question: And the “inhibition zone (IZ)” value [4]?
Answer: inactive

Question: What about the “inhibition zone (IZ)” value [5] of the same compound?
Answer: inactive

Question: What about the zone of inhibition at 10000 µg/mL [6] of the same compound?
Answer: 12.4 mm

Question: And the zone of inhibition at 10000 µg/mL [7]?
Answer: 10.2 mm

Question: What about the “inhibition zone (IZ)” value [8] of the same compound?
Answer: inactive

Question: Which results are given for `CC1(C)S[C@@H]2[C@H](NC(=O)Cc3ccccc3)C(=O)N2[C@H]1C(=O)O` [PENICILLIN G]?
Answer: zone of inhibition at 30 µg/mL [9]: 28.3 mm; zone of inhibition at 30 µg/mL [10]: 33.6 mm; zone of inhibition at 30 µg/mL [11]: 29.5 mm; zone of inhibition at 30 µg/mL [12]: 32.6 mm

Question: Which results are given for `Cc1cc(C)n(/N=C/c2cc3ccccc3n3nnnc23)c(=O)c1C#N`?
Answer: zone of inhibition at 10000 µg/mL [1]: 18.6 mm; zone of inhibition at 10000 µg/mL [2]: 17.3 mm; zone of inhibition at 10000 µg/mL [3]: 11.2 mm; zone of inhibition at 10000 µg/mL [4]: 9.3 mm; inhibition zone (IZ) [5]: inactive; zone of inhibition at 10000 µg/mL [6]: 13.4 mm; zone of inhibition at 10000 µg/mL [7]: 11.4 mm; inhibition zone (IZ) [8]: inactive

Question: How did the zone of inhibition at 10000 µg/mL [1] turn out when `Cc1cc(C)n(NC(=O)C(=O)CC(=O)c2cc3ccccc3o2)c(=O)c1C#N` was run?
Answer: 20.4 mm

Question: What about the zone of inhibition at 10000 µg/mL [2] of the same compound?
Answer: 21.8 mm

Question: And the “inhibition zone (IZ)” value [3]?
Answer: inactive

Question: What about the zone of inhibition at 10000 µg/mL [4] of the same compound?
Answer: 7.4 mm

Question: And the “inhibition zone (IZ)” value [5]?
Answer: inactive

Question: And the “inhibition zone (IZ)” value [6]?
Answer: inactive

Question: What about the “inhibition zone (IZ)” value [7] of the same compound?
Answer: inactive

Question: And the “inhibition zone (IZ)” value [8]?
Answer: inactive

Question: For `Cc1cc(C)n(NC(=O)Nc2ccccc2)c(=O)c1C#N`, which zone of inhibition at 10000 µg/mL [1] is on record?
Answer: 7.2 mm

Question: And the zone of inhibition at 10000 µg/mL [2]?
Answer: 10.4 mm

Question: And the zone of inhibition at 10000 µg/mL [3]?
Answer: 9.2 mm

Question: What about the zone of inhibition at 10000 µg/mL [4] of the same compound?
Answer: 11.4 mm

Question: And the “inhibition zone (IZ)” value [5]?
Answer: inactive

Question: And the zone of inhibition at 10000 µg/mL [6]?
Answer: 10.4 mm

Question: What about the zone of inhibition at 10000 µg/mL [7] of the same compound?
Answer: 7.4 mm

Question: What about the “inhibition zone (IZ)” value [8] of the same compound?
Answer: inactive

Question: With `Cc1ccc2c(c1)cc(/C=N/n1c(C)cc(C)c(C#N)c1=O)c1nnnn12` as the compound, how does the zone of inhibition at 10000 µg/mL [1] read?
Answer: 23.2 mm

Question: And the zone of inhibition at 10000 µg/mL [2]?
Answer: 24.3 mm

Question: And the zone of inhibition at 10000 µg/mL [3]?
Answer: 15.2 mm

Question: And the zone of inhibition at 10000 µg/mL [4]?
Answer: 11.2 mm

Question: And the “inhibition zone (IZ)” value [5]?
Answer: inactive

Question: What about the zone of inhibition at 10000 µg/mL [6] of the same compound?
Answer: 18.4 mm

Question: What about the zone of inhibition at 10000 µg/mL [7] of the same compound?
Answer: 15.4 mm

Question: And the “inhibition zone (IZ)” value [8]?
Answer: inactive

Question: What does the source list for `Clc1ccccc1C(c1ccccc1)(c1ccccc1)n1ccnc1` [CLOTRIMAZOLE]?
Answer: zone of inhibition at 30 µg/mL [13]: 23 mm; zone of inhibition at 30 µg/mL [14]: 26 mm; zone of inhibition at 30 µg/mL [15]: 18 mm; zone of inhibition at 30 µg/mL [16]: 20 mm

Question: `Cc1cc(C)n(/N=C/c2cccs2)c(=O)c1C#N` was tested. Which zone of inhibition at 10000 µg/mL [1] did it give?
Answer: 14 mm

Question: And the “inhibition zone (IZ)” value [2]?
Answer: inactive

Question: What about the zone of inhibition at 10000 µg/mL [3] of the same compound?
Answer: 11 mm

Question: What about the “inhibition zone (IZ)” value [4] of the same compound?
Answer: inactive

Question: What about the “inhibition zone (IZ)” value [5] of the same compound?
Answer: inactive

Question: And the zone of inhibition at 10000 µg/mL [6]?
Answer: 13 mm

Question: What about the zone of inhibition at 10000 µg/mL [7] of the same compound?
Answer: 12 mm

Question: And the zone of inhibition at 10000 µg/mL ([8]; RCMB 000102, 24 h, read-out: IZ)?
Answer: 14 mm
